Results from ChEMBL document CHEMBL4396890, “Synthesis, Biological Evaluation, Structure-Activity Relationship, and Mechanism of Action Studies of Quinoline-Metronidazole Derivatives Against Experimental Visceral Leishmaniasis” (J Med Chem, 2019).
Calls of active or inactive are those of the source. The rule behind the calls is not given here.

Assays:
Leishmania donovani [1] = experiment: Antileishmanial activity against Leishmania donovani MHOM/IN/80/Dd8 promastigotes harboring luciferase reporter gene at 50 uM after 48 hrs by Steady-Glo luminescence assay relative to control; assay type: functional; conditions: for inhibition at 50 µM: MHOM/IN/80/Dd8, 48 h
Method in brief: (§1)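 Luciferase-expressing L. donovani Dd8 promastigotes were grown at 24 °C in M199 with 10% heat-inactivated FBS and G418 20 μg/mL. They were treated at varied concentrations for 24 and 48 h, and inhibition was read as relative luminescence units versus untreated control. IC50 was from dose–response; screening values are mean ± SD of at least three experiments in duplicate.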

Leishmania donovani [2] = experiment: Antileishmanial activity against Leishmania donovani MHOM/IN/80/Dd8 amastigotes harboring luciferase reporter gene infected in mouse J774 cells at 50 uM after 48 hrs by Steady-Glo luminescence assay relative to control; assay type: functional; conditions: for inhibition at 50 µM: MHOM/IN/80/Dd8, J774, 48 h
Method in brief: (§2)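 Infection of J774 macrophages with L. donovani Dd8 promastigotes at a 1:8 cell:parasite ratio. Compounds were diluted 2-fold in RPMI over 3.125–100 μM final and applied for 48 h. Amastigote inhibition was read by luciferase (RLU) or by Giemsa count of amastigotes per 100 macrophages. IC50 was from dose–response; n = 3 independent experiments done in replicate.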

Leishmania donovani [3] = experiment: Antileishmanial activity against Leishmania donovani MHOM/IN/80/Dd8 promastigotes harboring luciferase reporter gene at 25 uM after 48 hrs by Steady-Glo luminescence assay relative to control; assay type: functional; conditions: for inhibition at 25 µM: MHOM/IN/80/Dd8, 48 h; method in brief: as §1
Leishmania donovani [4] = experiment: Antileishmanial activity against Leishmania donovani MHOM/IN/80/Dd8 amastigotes harboring luciferase reporter gene infected in mouse J774 cells at 25 uM after 48 hrs by Steady-Glo luminescence assay relative to control; assay type: functional; conditions: for inhibition at 25 µM: MHOM/IN/80/Dd8, J774, 48 h; method in brief: as §2
[5] = Toxicity in BALB/c mouse infected with Leishmania donovani MHOM/IN/80/Dd8 promastigotes assessed as death at 50 mg/kg, ip administered once daily for 5 days measured up to 7 days post dose; assay type: organism-based; conditions: in vivo
Method in brief: (§3)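 BALB/c mice (20 ± 2 g) were infected by tail-vein injection of 2 × 10^7 stationary-phase promastigotes. At day 15 they received ip doses in 8% DMSO/PBS for 5 consecutive days and were killed at day 7 post-treatment. Survival, general health and body weight were monitored; 5 mice per group.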

[6] = Toxicity in BALB/c mouse infected with Leishmania donovani MHOM/IN/80/Dd8 promastigotes assessed as reduction in body weight at 12.5 to 200 mg/kg, ip administered once daily for 5 days measured up to 7 days post dose; assay type: organism-based; conditions: in vivo; method in brief: as §3
[7] = Toxicity in BALB/c mouse infected with Leishmania donovani MHOM/IN/80/Dd8 promastigotes assessed as effect on health at 25 mg/kg, po administered once daily for 5 days measured up to 7 days post dose; assay type: organism-based; conditions: in vivo
Method in brief: (§4)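 BALB/c mice (20 ± 2 g) were infected by tail-vein injection of 2 × 10^7 stationary-phase promastigotes. From day 15 they were given miltefosine 25 mg/kg orally, suspended in triple-distilled water, daily for 5 days, and killed at day 7 post-treatment. Survival, health and body weight were monitored; 5 mice per group.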

Leishmania donovani [8] = experiment: Antileishmanial activity against Leishmania donovani MHOM/IN/80/Dd8 promastigotes infected in BALB/c mouse assessed as reduction in parasite load in spleen at 50 mg/kg, ip administered once daily for 5 days measured 7 days post dose by giemsa staining-based assay relative to control; assay type: functional; design: scale not given: the % may be the effect or the level left
Method in brief: (§5)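 Hamster-passaged strain was transformed to promastigotes. Stationary-phase cells (2 × 10^7 in 0.2 mL PBS) were injected into the tail vein of BALB/c mice. From day 15 post-infection, mice received compound ip in 8% DMSO in PBS for 5 consecutive days, 5 mice per group. Mice were killed day 7 post-treatment. Liver and spleen burden was read from Giemsa-stained stamp smears as LDU.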

[9] = Toxicity in BALB/c mouse infected with Leishmania donovani MHOM/IN/80/Dd8 promastigotes assessed as reduction in body weight at 50 mg/kg, ip administered once daily for 5 days measured up to 7 days post dose; assay type: organism-based; conditions: in vivo; method in brief: as §3
[10] = Toxicity in BALB/c mouse infected with Leishmania donovani MHOM/IN/80/Dd8 promastigotes assessed as effect on health at 50 mg/kg, ip administered once daily for 5 days measured up to 7 days post dose; assay type: organism-based; conditions: in vivo; method in brief: as §3
Leishmania donovani [11] = experiment: Antileishmanial activity against Leishmania donovani MHOM/IN/80/Dd8 promastigotes infected in BALB/c mouse assessed as reduction in parasite load in liver at 50 mg/kg, ip administered once daily for 5 days measured 7 days post dose by giemsa staining-based assay relative to control; assay type: functional; design: scale not given: the % may be the effect or the level left; method in brief: as §5
[12] = Toxicity in BALB/c mouse infected with Leishmania donovani MHOM/IN/80/Dd8 promastigotes assessed as death at 12.5 to 200 mg/kg, ip administered once daily for 5 days measured up to 7 days post dose; assay type: organism-based; conditions: in vivo; method in brief: as §3
[13] = Toxicity in BALB/c mouse infected with Leishmania donovani MHOM/IN/80/Dd8 promastigotes assessed as effect on health at 12.5 to 200 mg/kg, ip administered once daily for 5 days measured up to 7 days post dose; assay type: organism-based; conditions: in vivo; method in brief: as §3
[14] = Toxicity in BALB/c mouse infected with Leishmania donovani MHOM/IN/80/Dd8 promastigotes assessed as death at 25 mg/kg, po administered once daily for 5 days measured up to 7 days post dose; assay type: organism-based; conditions: in vivo; method in brief: as §4
[15] = Toxicity in BALB/c mouse infected with Leishmania donovani MHOM/IN/80/Dd8 promastigotes assessed as reduction in body weight at 25 mg/kg, po administered once daily for 5 days measured up to 7 days post dose; assay type: organism-based; conditions: in vivo; method in brief: as §4
Leishmania donovani [16] = experiment: Induction of mitochondrial potential loss in Leishmania donovani MHOM/IN/80/Dd8 promastigotes assessed as shift in red to green fluorescence at 50 uM by JC1 dye-based flow cytometry (reference value: 7.37%); assay type: functional
Leishmania donovani [17] = experiment: Antileishmanial activity against Leishmania donovani MHOM/IN/80/Dd8 promastigotes infected in BALB/c mouse assessed as reduction in parasite load in liver at 25 mg/kg, po administered once daily for 5 days measured 7 days post dose by giemsa staining-based assay relative to control; assay type: functional; design: scale not given: the % may be the effect or the level left
Method in brief: (§6)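 Reference-drug arm of the same infection model (BALB/c mice, 15-day infection, 2 × 10^7 promastigotes iv). Drug was suspended in triple distilled water and given orally at 25 mg/kg/day for 5 days, 5 mice per group. Hepatic and splenic burden was taken at day 7 post-treatment by Giemsa stamp smears, as LDU.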

[18] = Selectivity index, ratio of CC50 for mouse J774 cells to IC50 for antileishmanial activity against Leishmania donovani MHOM/IN/80/Dd8 harboring luciferase reporter gene
Leishmania donovani [19] = experiment: Antileishmanial activity against Leishmania donovani MHOM/IN/80/Dd8 amastigotes harboring luciferase reporter gene infected in mouse J774 cells after 48 hrs by Giemsa staining-based microscopic assay; assay type: functional, organism-based; conditions: MHOM/IN/80/Dd8, J774, 48 h; method in brief: as §2
Leishmania donovani [20] = experiment: Antileishmanial activity against Leishmania donovani MHOM/IN/80/Dd8 amastigotes harboring luciferase reporter gene infected in mouse J774 cells after 48 hrs by Steady-Glo luminescence assay; assay type: functional, organism-based; conditions: MHOM/IN/80/Dd8, J774, 48 h; method in brief: as §2
[21] = Selectivity index, ratio of CC50 for […] Vero cells to IC50 for antileishmanial activity against Leishmania donovani MHOM/IN/80/Dd8 harboring luciferase reporter gene; assay type: toxicity
Method in brief: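 J774 macrophages and Vero cells were exposed to 12.5–400 μM for 48 h, with viability by MTT. CC50 was derived, and SI was calculated as CC50 divided by anti-amastigote IC50 in each cell type.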

Leishmania donovani [22] = experiment: Antileishmanial activity against Leishmania donovani MHOM/IN/80/Dd8 promastigotes infected in BALB/c mouse assessed as reduction in parasite load in spleen at 25 mg/kg, po administered once daily for 5 days measured 7 days post dose by giemsa staining-based assay relative to control; assay type: functional; design: scale not given: the % may be the effect or the level left; method in brief: as §6

Row | Compound | inhibition at 50 µM (Leishmania donovani [2]) [%] | inhibition at 50 µM (Leishmania donovani [1]) [%] | inhibition at 25 µM (Leishmania donovani [3]) [%] | inhibition at 25 µM (Leishmania donovani [4]) [%] | further results
1 | Cc1ncc([N+](=O)[O-])n1CCOc1cccc(-c2cc(-c3ccccc3)c3cc([N+](=O)[O-])ccc3n2)c1 | 10.4 |  |  |  | inhibition (Leishmania donovani [1]): inactive; inhibition (Leishmania donovani [3]): inactive; inhibition (Leishmania donovani [4]): inactive
2 | Cc1ncc([N+](=O)[O-])n1CCOc1ccc(-c2cc(-c3ccccc3Cl)c3cc(Cl)ccc3n2)cc1 | 27.2 | 61.7 | 38.2 | 12.1 | 
3 | Cc1ncc([N+](=O)[O-])n1CCOc1ccc(-c2cc(-c3ccccc3)c3cc(Cl)ccc3n2)cc1 | 64.4 | 65.8 | 45.3 | 34.2 | 
4 | Cc1ncc([N+](=O)[O-])n1CCOc1cccc(-c2cc(-c3ccccc3F)c3cc(Cl)ccc3n2)c1 | 12.1 |  |  |  | inhibition (Leishmania donovani [1]): inactive; inhibition (Leishmania donovani [3]): inactive; inhibition (Leishmania donovani [4]): inactive
5 | Cc1ncc([N+](=O)[O-])n1CCOc1cccc(-c2cc(-c3ccccc3)c3cc(Cl)ccc3n2)c1 | 59.2 | 58.2 | 41.2 | 38.2 | 
6 | c1ccc2ncccc2c1 [QUINOLINE] | 83.6 | 80.2 | 42.4 | 64.5 | Activity [5]: Non-Toxic; Activity [6]: Non-Toxic; Activity [7]: Non-Toxic; Activity (Leishmania donovani [8]): 55.2%; Activity [9]: Non-Toxic; Activity [10]: Non-Toxic; Activity (Leishmania donovani [11]): 58.2%; Activity [12]: Non-Toxic; Activity [13]: Non-Toxic; Activity [14]: Non-Toxic; Activity [15]: Non-Toxic
7 | N#CC(C#N)=NNc1cccc(Cl)c1 [CARBONYL CYANIDE M-CHLOROPHENYLHYDRAZONE] |  |  |  |  | Activity (Leishmania donovani [16]): 95.49%
8 | Cc1ncc([N+](=O)[O-])n1CCOc1cccc(-c2cc(-c3ccccc3)c3ccccc3n2)c1 | 66.4 | 63 | 43 | 31.2 | 
9 | Cc1ncc([N+](=O)[O-])n1CCOc1cccc(-c2cc(-c3ccccc3Cl)c3cc(Cl)ccc3n2)c1 |  | 26 | 12.3 |  | inhibition (Leishmania donovani [2]): inactive; inhibition (Leishmania donovani [4]): inactive
10 | CCCCCCCCCCCCCCCCOP(=O)([O-])OCC[N+](C)(C)C [MILTEFOSINE] | 99.2 | 99.5 | 97.2 | 98.3 | Activity (Leishmania donovani [17]): >98%; selectivity ratio [18]: 5.8; IC50 (Leishmania donovani [19]): 9.59 µM; IC50 (Leishmania donovani [20]): 9.59 µM; Activity [7]: Non-Toxic; selectivity ratio [21]: 5.3; Activity (Leishmania donovani [22]): >98%; Activity [14]: Non-Toxic; Activity [15]: Non-Toxic
11 | Cc1ncc([N+](=O)[O-])n1CCOc1ccc(-c2cc(-c3ccccc3F)c3cc(Cl)ccc3n2)cc1 | 63.6 | 59.1 | 34.4 | 23.4 | 
12 | Cc1ncc([N+](=O)[O-])n1CCOc1cccc(-c2cc(-c3ccccc3)c3cc(Br)ccc3n2)c1 | 65.3 | 60.8 | 30.2 | 29.5 | 
13 | Cc1ncc([N+](=O)[O-])n1CCO [METRONIDAZOLE] | 68.1 | 62.2 | 41.3 | 31.2 | Activity [5]: Non-Toxic; Activity [6]: Non-Toxic; Activity [7]: Non-Toxic; Activity (Leishmania donovani [8]): 36.6%; Activity [9]: Non-Toxic; Activity [10]: Non-Toxic; Activity (Leishmania donovani [11]): 40.8%; Activity [12]: Non-Toxic; Activity [13]: Non-Toxic; Activity [14]: Non-Toxic; Activity [15]: Non-Toxic
14 | Cc1ncc([N+](=O)[O-])n1CCOc1ccc(-c2cc(-c3ccccc3)c3ccc(Br)cc3n2)cc1 | 60.3 | 63.9 | 41.3 | 33.8 | 
15 | Cc1ncc([N+](=O)[O-])n1CCOc1ccc(-c2cc(-c3ccccc3)c3ccccc3n2)cc1 | 67.7 | 93.2 | 78.2 | 45.3 | 
